Results taken from the EternaBench riboswitch data.

System: MS2 coat protein
Assay: apparent Kd, MS2 coat protein; higher = weaker binding; RNA-MaP array
In short: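 Fluorescently labeled MS2 coat protein, from 1.5 nM to 3 μM, was incubated at room temperature with designed RNAs transcribed on an Illumina sequencing chip from sequenced DNA templates. Times ran from 0.8–1.5 h at the lowest concentrations to 10–20 min at the highest, in Tris-HCl pH 7.5 buffer with KCl, MgCl2, BSA, DTT, tRNA and Tween20, with or without input ligand. Each apparent Kd is the median of per-cluster binding-curve fits, and designs with fewer than 10 measured clusters were excluded.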

[1] = designed as: ON switch for flavin mononucleotide, no ligand
[2] = ligand present: flavin mononucleotide, designed as: ON switch for flavin mononucleotide
[3] = designed as: OFF switch for flavin mononucleotide, no ligand
[4] = ligand present: flavin mononucleotide, designed as: OFF switch for flavin mononucleotide

UCUAGAUCAUCGUGACAUGAGGAUCACCCAUGUCUGCGGGCAAGAAGGUGGUCGUUGUCUAACACCAAGGAUAUUGAGGGAGGU
apparent Kd [1]: 51.5 nM | apparent Kd [2]: 30.4 nM

ACGGGACAUGAGGAUCACCCAUGUUAGGAUAUACGAACUUCGCCGAACGUGACCAAUUGUAGAAGGAACUUGGU
apparent Kd [3]: 17.2 nM | apparent Kd [4]: 14 nM

AGAAAUACAUGAGGAUCACCCAUGUGCAUCCUGACUAGUUGACAGGAUAUCAGUCUUACCUGGGCUGAGAAGGGUCCGCGUAGC
apparent Kd [3]: 19.8 nM

CCCGGUGAUGUCAAACAUGAGGAUCACCCAUGUCUUCACCAUAGAAGGCGCUUUAUUCUAGCUAGCGAGGAUAUAUGGUUUCAG
apparent Kd [3]: 39.6 nM | apparent Kd [4]: 44.6 nM

GAAUGAAUACAAGGAUAUCCCACAUGAGGAUCACCCAUGUAAAUACAAAUGUAAUACGUUGCUAAGGAGAAGGUGUAGAACAAA
apparent Kd [1]: 113 nM | apparent Kd [2]: 28.9 nM

ACUACAUGCGAAUACAUGAGGAUCACCCAUGUCCAUAAGACCUAGGAUAUCCAGUAACCCUGCAAGGAGAAGGAGGAGAGCACU
apparent Kd [1]: 25.4 nM | apparent Kd [2]: 19.6 nM

AUGCACUCAGUCAGGAUAUGCAACUUAUAAUACAGGCAGAAGGGACAUGAGGAUCACCCAUGUGGCCGGUAAGA
apparent Kd [3]: 9.13 nM | apparent Kd [4]: 39.1 nM

GGGUCGCGUUCGGCCGCCACUUGGAAACAUGAGGAUCACCCAUGUCAUAUGGUGGGACAUGUUGUAAGGACCGGGAACCGUCCUA
apparent Kd (designed as: OFF switch for tryptophan, no ligand): 64.2 nM | apparent Kd (ligand present: tryptophan, designed as: OFF switch for tryptophan): 88.1 nM

UUUCUCAAUGUCAGGAUAUAGAUUUGACAUCCUCACUAGAAGGGACAUGAGGAUCACCCAUGUGUCAAUGCGGC
apparent Kd [4]: 17.6 nM

GCAAUAACAGCAGGAUAUCGUCUCACAUGAGGAUCACCCAUGUUACUAAGUGGCUACUAGGAUUACGAGAAGGGCUGUCCACGC
apparent Kd [3]: 10.7 nM | apparent Kd [4]: 7.78 nM

UAGCCUCUUAGAGGAUAUUCAUAAGCACGCAAUGAAGAAGGCUAGGACAAGUGGGACAUGAGGAUCACCCAUGUGGGAAUAUGU
apparent Kd [3]: 43.3 nM | apparent Kd [4]: 36.8 nM

AUGUGAUAGGAGAAGGGCUGUCCAUGGACAUCACAGUACAUCCACAUGAGGAUCACCCAUGUUAAGCAGGAUAUCCUGUCGUGU
apparent Kd [3]: 27.2 nM | apparent Kd [4]: 58.9 nM

UGGAAAUGAAUAGGAUAUCAGUGUUGUCUAUAACAUGAGGAUCACCCAUGUUUCCAUUGGCCUCGUGAGAAGGAUUCUAGUAUU
apparent Kd [1]: 81.6 nM | apparent Kd [2]: 22.3 nM

ACGGUAGUACAUGAGGAUCACCCAUGUGGUUUUCUAAGAGGAUAGGAUAUACGUCCAAGCGGCAGGUAGAAGGAUCGAGUUUGC
apparent Kd [3]: 41.7 nM | apparent Kd [4]: 34 nM

CCAGGGCGAAACAUGAGGAUCACCCAUGUCCUAGCAACGAUGAGAAGGGUAAACACAAUGUCUUUACAGGAUAUCAACCAUACG
apparent Kd [1]: 11.2 nM | apparent Kd [2]: 7.6 nM

CACUGGUACGAGAAGGCACCUGAAGUUGAGAAGUGAGGAUAUCGAAAUAAACACAUGAGGAUCACCCAUGUGAUCCAAGGACGA
apparent Kd [3]: 121 nM | apparent Kd [4]: 91.6 nM

UCAAUCACACAUGAGGAUCACCCAUGUGAUAAUCAUGACUCAAGAAGGCAUGUGCAACUUGUUAAUGAGGAUAUUGGAGUAAUG
apparent Kd [3]: 31.9 nM | apparent Kd [4]: 22.3 nM

ACGAAAUCUUAAACUUACGCACAUGAGGAUCACCCAUGUCACUAGGAUAUUAAAACAAAACAAUGUAAGAAGGAGUGAGAAAAG
apparent Kd [1]: 13.6 nM | apparent Kd [2]: 11.8 nM

UGAACCGGAAAGAAGGCCUUGCUUUAACGUACAGGAGGAUAUUUCCUAUUUGUGAGCCUUGACAUGAGGAUCACCCAUGUAUCG
apparent Kd [3]: 479 nM | apparent Kd [4]: 116 nM

GUAUACAUGAGGAUCACCCAUGUCGUUCUCUUGAGAUGAACAGAGGAUAUGUGAGUAAUAGCGUGACAGAAGGCUGGACAUGAU
apparent Kd [3]: 27.7 nM | apparent Kd [4]: 16.9 nM

AUAAACUAACAUGAGGAUCACCCAUGUAUGGAGAAAAUACCUAGAAGGAGGAUAUUUACAACAUCCAAGGAUAUAGGAGCCUCA
apparent Kd [1]: 68.1 nM | apparent Kd [2]: 42.4 nM

UGAGACAGAGGAUAUACAAAAGGGAAACGAGCACAGAGGAAACAUGAGGAUCACCCAUGUAGAAGGCUGAACAG
apparent Kd [3]: 6.99 nM | apparent Kd [4]: 19 nM

CGUCCCUAGCAGAAGGUUCUUUGGGCUGCAGUGAAAGGAUAUGCCAGCACAUGAGGAUCACCCAUGUCUGUCGGAUGCACCAGA
apparent Kd [1]: 63.9 nM | apparent Kd [2]: 47 nM

GACAUCCUCACAAUACAUGAGGAUCACCCAUGUGAAGUGGCCUAGGAUAUUCAAGAGUGGGUCACGAAGAAGGAGGCUGCAGGA
apparent Kd [3]: 33.3 nM | apparent Kd [4]: 28.3 nM

GUACAUAUAGAGAAGGGUGAGUAUAUCAGCCUCACAGGAUAUCUGAUGAGUGACAUGAGGAUCACCCAUGUGGUUGUCGGUAGG
apparent Kd [3]: 214 nM | apparent Kd [4]: 102 nM

GCGCGGCGUGAAGGAUAUGGUUCAGUACAUGAGGAUCACCCAUGUCAGACAGCAUCGGGGCCGUCCCAGAAGGUCACACGUUUU
apparent Kd [1]: 9.14 nM | apparent Kd [2]: 7.36 nM
